Seven compounds from ChEMBL document CHEMBL1131145, “Halogenated chalcones with high-affinity binding to P-glycoprotein: potential modulators of multidrug resistance” (J Med Chem, 1998) can be followed below.

Experiment [1] in a line: The dissociation constant was measured as binding affinity to P-Glycoprotein C-terminal cytosolic domain using the grafit program. An outline of the steps: (§1)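 Tryptophan fluorescence excited at 295 nm, emission scanned 310–380 nm and integrated after buffer Raman subtraction. Chalcone titrated in successive additions up to 20 µM. Quenching corrected for inner-filter effect using N-acetyltryptophanamide. KD and ΔFmax obtained by curve fitting.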

Experiment [2] is described as follows: The maximal fluorescence quenching was determined using the Grafit program. An outline of the steps:
as §1

The structures appear in SMILES notation.

As for `O=C(/C=C/c1ccc(I)cc1)c1c(O)cc(O)cc1O`, the affinity in experiment [1], expressed as Kd, was 250 nM. Also, the maximal fluorescence quenching in experiment [2] stood at 86.6%.

As to `O=C(/C=C/c1ccccc1)c1c(O)cc(O)cc1O` [2',4',6-TRIHYDROXYCHALCONE], the maximal fluorescence quenching in experiment [2] stood at 87.8%.

As for `O=C(/C=C/c1ccc(O)cc1)c1c(O)cc(O)cc1O` [4,2',4',6'-TETRAHYDROXYCHALCONE], in experiment [1], the Kd turned out to be 4800 nM. The maximal fluorescence quenching in experiment [2] came to 86.8%.

For `O=C(/C=C/c1ccc(Br)cc1)c1c(O)cc(O)cc1O` [4-BROMO-2',4',6'-TRIHYDROXYCHALCONE], in experiment [1], the Kd was 570 nM. The compound further yielded a maximal fluorescence quenching in experiment [2] of 88.7%.

For the compound `O=C(/C=C/c1ccc(Cl)cc1)c1c(O)cc(O)cc1O` [4-CHLORO-2',4',6'-TRIHYDROXYCHALCONE], the Kd in experiment [1] amounted to 1300 nM. Further, in experiment [2], the maximal fluorescence quenching was determined as 80.1%.

Consider `O=C(/C=C/c1ccc(F)cc1)c1c(O)cc(O)cc1O` [4-FLUORO-2',4',6'-TRIHYDROXYCHALCONE], for which the Kd in experiment [1] is 3600 nM. In experiment [2], this compound returned a maximal fluorescence quenching of 88.1%.

Consider `COc1ccc(/C=C/C(=O)c2c(O)cc(O)cc2O)cc1` [4-METHOXYL-2',4',6'-TRIHYDROXYCHALCONE], for which the equilibrium dissociation constant (Kd) in experiment [1] is 2300 nM. Moreover, the maximal fluorescence quenching in experiment [2] turned out to be 85.5%.

A word on the Kd: it is the free concentration of one partner at which half of the binding sites on the other are occupied at equilibrium, for simple one-to-one binding.
